This note sets out measurements from ChEMBL document CHEMBL1139357, “Synthesis and anti-hepatitis B virus and anti-hepatitis C virus activities of 7-deazaneplanocin A analogues in vitro” (J Med Chem, 2009).

The structures appear in SMILES notation.

The test system of series [1] is Hepatitis C virus. Nature of the series: Antiviral activity against HCV in ET cells assessed as activity of luciferase reporter by subgenomic RNA replicon assay. The format is functional, organism-based, Hepacivirus hominis. The method, boiled down: (§1)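 ET replicon cells (dicistronic HCV replicon with firefly luciferase, three adaptive mutations) seeded at 5000/well overnight in DMEM without G418; serial compound dilutions added, 3 days incubation, luciferase read by Steady-Glo. Four replicates per point; EC50 is 50% luciferase inhibition. Marginal actives given as percent inhibition versus control at 20 µM.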
(In a reporter assay the amount or activity of a reporter protein is the signal.)

Series [2] can be described thus: Cytotoxicity against ET cells. The format is cell-based. The settings on record: for IC50: ET. The method, boiled down: (§2)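 ET replicon cells seeded at 5000/well overnight without G418; serially diluted compound for 3 days; viability by tetrazolium-based CytoTox-1 proliferation assay. Four replicates; IC50 is the concentration cutting viability by 50%. Weak compounds given as percent of control at 20 µM.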

Series [3] can be described thus: Cytotoxicity against human HepG2(2.2.15) cells assessed as uptake of neutral red dye after 24 hrs. The series is classed as cell-based. The settings on record: HepG2 2.2.15, 24 h. A digest of the protocol:
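2.2.15 cells, confluent, dosed daily for nine consecutive days; cytotoxicity by neutral red dye uptake 24 h after the last treatment.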

In series [4] the test system is Hepatitis B virus. Briefly: Antiviral activity against HBV in human HepG2(2.2.15) cells assessed as extracellular HBV virion DNA level after 24 hrs. The series is classed as functional, organism-based. The settings on record: HepG2 2.2.15, 24 h. The method, boiled down:
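Confluent HBV-producing 2.2.15 cell cultures were given nine consecutive daily doses of compound. Extracellular HBV DNA was measured by quantitative blot hybridization 24 h after the last dose. Cytotoxicity was read by neutral red uptake 24 h after the last dose.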

A short description of series [5]: Selectivity index, EC50 for HCV to IC50 for ET cells. The format is functional. The method, boiled down:
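SI50 from ET replicon luciferase EC50 (3-day assay) and CytoTox-1 viability IC50, each averaged from four replicates.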

Series [6] deals with Hepatitis C virus. Briefly: Antiviral activity against HCV in human Huh7 cells assessed as reduction of viral level after 5 days by RNA subgenomic replicon assay. The format is functional, organism-based, Hepacivirus hominis. The settings on record: Huh-7, 120 h. A digest of the protocol: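 Huh-7 clone B subgenomic replicon cells seeded at 3000/well, compounds added in duplicate at two dilutions right after seeding; 5 days at 37 °C, 5% CO2. Total RNA isolated; replicon RNA and rRNA control amplified by multiplex one-step real-time RT-PCR. Activity as ΔCt versus no-drug control; EC50/EC90 for 50%/90% reduction.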
A general note: A replicon is a self-replicating genome or part of one, used to study replication in cells.

Series [7] is described as follows: Cytotoxicity against human Huh7 cells assessed as rRNA level after 5 days. The format is cell-based. The settings on record: huh-7, 120 h. A digest of the protocol:
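Huh-7 cells carrying a subgenomic HCV replicon (clone B) were seeded at 3000 cells/well. Compound was added in duplicate at two dilutions right after seeding, then cells were incubated 5 days at 37 °C, 5% CO2. Total RNA was isolated, and replicon RNA and an rRNA internal control were co-amplified by one-step multiplex real-time RT-PCR.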

In series [8] the test system is Hepatitis B virus. Briefly: Antiviral activity against HBV in human HepG2(2.2.15) cells assessed as replication intermediates after 24 hrs. The series is classed as functional, organism-based. The settings on record: HepG2 2.2.15, 24 h. The method, boiled down: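 Confluent 2.2.15 cultures in 96-well format given nine consecutive daily doses; HBV DNA quantified by blot hybridization 24 h after the last treatment.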

The subject of series [9] is Hepatitis B virus. Briefly: Antiviral activity against adefovir-resistant wild type HBV in human Huh7 cells after 4 days by intracellular HBV DNA replication assay. The series is classed as functional, organism-based. The settings on record: Huh-7, 96 h. The method, boiled down: (§3)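 In a 5-day transient transfection assay, cells expressed wild-type or lamivudine- or adefovir-resistant HBV mutants. After 4 days of drug treatment, intracellular HBV DNA replication intermediates were quantified by Southern blot hybridization.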

Series [10] has as its system Hepatitis B virus. Nature of the series: Antiviral activity against lamivudine-resistant wild type HBV in human Huh7 cells after 4 days by intracellular HBV DNA replication assay. The format is functional, organism-based. The settings on record: Huh-7, 96 h. A digest of the protocol:
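Transient transfection of HBV into cells, 5-day assay; compounds applied for 4 days, then intracellular HBV DNA replication intermediates quantified by Southern blot hybridization to derive EC50.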

Series [11] concerns Hepatitis B virus. Nature of the series: Antiviral activity against adefovir-resistant HBV reverse transcriptase M204I mutant in human Huh7 cells after 4 days by intracellular HBV DNA replication assay. The series is classed as functional, organism-based. The settings on record: Huh-7, 96 h. The method, boiled down: as §3
Series [12] deals with Hepatitis B virus. Briefly: Antiviral activity against lamivudine-resistant HBV reverse transcriptase M204I mutant in human Huh7 cells after 4 days by intracellular HBV DNA replication assay. The series is classed as functional, organism-based. The settings on record: Huh-7, 96 h. The method, boiled down: as §3
For series [13], the system named is Hepatitis B virus. Nature of the series: Antiviral activity against adefovir-resistant HBV reverse transcriptase M204V mutant in human Huh7 cells after 4 days by intracellular HBV DNA replication assay. The series is classed as functional, organism-based. The settings on record: Huh-7, 96 h. A digest of the protocol:
as §3

The subject of series [14] is Hepatitis B virus. Nature of the series: Antiviral activity against lamivudine-resistant HBV reverse transcriptase LM/reverse transcriptase MV double mutant in human Huh7 cells after 4 days by intracellular HBV DNA replication assay. The settings on record: Huh-7, 96 h. The series is classed as functional, organism-based. The method, boiled down: as §3
Series [15] relates to Hepatitis B virus. Nature of the series: Antiviral activity against adefovir-resistant HBV reverse transcriptase 236T mutant in human Huh7 cells after 4 days by intracellular HBV DNA replication assay. The format is functional, organism-based. The settings on record: Huh-7, 96 h. A digest of the protocol: as §3
Series [16] relates to Hepatitis B virus. Nature of the series: Antiviral activity against lamivudine-resistant HBV reverse transcriptase M204V mutant in human Huh7 cells after 4 days by intracellular HBV DNA replication assay. The series is classed as functional, organism-based. The settings on record: Huh-7, 96 h. The method, boiled down: as §3
Series [17] relates to Hepatitis B virus. Nature of the series: Antiviral activity against adefovir-resistant HBV reverse transcriptase LM/reverse transcriptase MV double mutant in human Huh7 cells after 4 days by intracellular HBV DNA replication assay. The format is functional, organism-based. The settings on record: Huh-7, 96 h. A digest of the protocol:
as §3

Series [18] relates to Hepatitis B virus. Briefly: Antiviral activity against lamivudine-resistant HBV reverse transcriptase 236T mutant in human Huh7 cells after 4 days by intracellular HBV DNA replication assay. The format is functional, organism-based. The settings on record: Huh-7, 96 h. The method, boiled down: as §3
Series [19] has as its system Hepatitis B virus. Briefly: Antiviral activity against adefovir-resistant HBV reverse transcriptase L180M mutant in human Huh7 cells after 4 days by intracellular HBV DNA replication assay. The format is functional, organism-based. The settings on record: Huh-7, 96 h. The method, boiled down: as §3
Series [20] relates to Hepatitis B virus. Nature of the series: Antiviral activity against lamivudine-resistant HBV reverse transcriptase L180M mutant in human Huh7 cells after 4 days by intracellular HBV DNA replication assay. The format is functional, organism-based. The settings on record: Huh-7, 96 h. The method, boiled down: as §3
The test system of series [21] is Hepatitis C virus. Briefly: Antiviral activity against HCV in ET cells assessed as activity of luciferase reporter at 20 uM by subgenomic RNA replicon assay. The format is functional, Hepacivirus hominis. A digest of the protocol:
as §1

The nature of series [22]: Cytotoxicity against ET cells at 20uM. The series is classed as cell-based. A digest of the protocol: as §2

As for `NC(=O)c1cn([C@@H]2C=C(CO)[C@@H](O)[C@H]2O)c2ncnc(N)c12`, the concentration for a half-maximal effect (EC50) (as a rule, the midpoint of the concentration-response curve) in series [1] is 1.8 µM; in series [4], more than 10 µM. For the same molecule, the concentration for half-maximal inhibition (IC50) (as a rule, the midpoint of a concentration-inhibition curve) in series [2] was 11.8 µM; in [3] it was 300 µM.
On the same counts, the results for `Nc1ncnc2c1c(Br)cn2[C@@H]1C=C(CO)[C@@H](O)[C@H]1O` are 16.7 µM, more than 10 µM, 41.7 µM and more than 300 µM.
With `C[C@@]1(O)[C@H](O)[C@@H](CO)O[C@H]1n1cnc2c(N)ncnc21`, the Ratio in series [5] is more than 66.7. The EC50 in series [1] came out at 0.15 µM. The molecule also gave a half-maximal inhibitory concentration (IC50) in series [2] of more than 10 µM.
On to `Nc1ccn([C@@H]2O[C@H](CO)[C@@H](O)[C@]2(O)F)c(=O)n1`, for which, in series [6], the EC50 was found to be 1.7 µM and the EC90 (in general, the concentration at which the effect reaches the 90% level) came out at 5.3 µM. Besides, the CC50 – broadly, the concentration at which the toxic effect on the cells reaches its halfway point – in series [7] is more than 50 µM.
As to `Nc1ncnc2c1c(I)cn2[C@@H]1C=C(CO)[C@@H](O)[C@H]1O`, the EC50 in series [1] stood at 2.1 µM; in [4], 0.43 µM; in series [8], 1.6 µM. Also, the IC50 was 15 µM in series [2] and more than 300 µM in series [3].
As to `Nc1ccn([C@@H]2CS[C@H](CO)O2)c(=O)n1` [LAMIVUDINE], the EC50 is 1.3 µM in series [9]; 0.2 µM in series [10]; 1.8 µM in [11]; more than 100 µM in series [12]; 1.5 µM in series [13]; more than 100 µM in series [14]. In addition, the half-maximal effective concentration (EC50) in series [15] is 7.7 µM; in series [4], 0.048 µM; in [16] it was more than 100 µM; in series [17], 1.6 µM; in series [18], 0.3 µM; in series [19] it was 1.6 µM. The EC50 in [20] came out at 10 µM; in series [8] it was 0.15 µM. Besides, the IC50 in series [3] is more than 2000 µM.
Regarding `N#Cc1cn([C@@H]2C=C(CO)[C@@H](O)[C@H]2O)c2ncnc(N)c12`, the values for the Activity in [21] and in series [22] were 0.5% and 103.3%, respectively. For the same molecule, the IC50 in series [3] is more than 300 µM. Also, the EC50 in series [4] is more than 10 µM.
Turning to `Nc1ncnc2c1ncn2CCOCP(=O)(O)O` [ADEFOVIR], the EC50 in [9] was found to be 1.3 µM; in [11] it was 1.8 µM; in [13], 1.5 µM; in series [15], 7.7 µM; in [17], 1.6 µM; in series [19], 1.6 µM.
As to `C#Cc1cn([C@@H]2C=C(CO)[C@@H](O)[C@H]2O)c2ncnc(N)c12`, the EC50 in series [1] is 20.1 µM; in [4] it was 0.32 µM; in series [8], 1.8 µM. Besides, the concentration for half-maximal inhibition (IC50) in series [2] was 48.9 µM; in series [3], more than 300 µM.
Regarding `C=Cc1cn([C@@H]2C=C(CO)[C@@H](O)[C@H]2O)c2ncnc(N)c12`, the Activity is given as 49.2% in series [21] and 99.7% in [22]. In [3], the 50% inhibitory concentration (IC50) is more than 300 µM. The values for the EC50 in series [4] and in [8] were 3.3 µM and 10 µM, respectively.
For the molecule `Nc1ncnc2c1c([N+](=O)[O-])cn2[C@@H]1C=C(CO)[C@@H](O)[C@H]1O`, the half-inhibitory concentration (IC50) in series [3] was more than 300 µM. Also, the half-maximal effective concentration (EC50) in series [4] was more than 10 µM. Moreover, the Activity in series [22] was determined as 101.5%.
For `Nc1ncnc2c1c(F)cn2[C@@H]1C=C(CO)[C@@H](O)[C@H]1O`, the Activity in [21] is reported as 9.5%; in series [2] (et), 112.7%. In [3], the concentration for half-maximal inhibition (IC50) is more than 300 µM. The concentration giving a half-maximal response (EC50) in [4] is more than 10 µM.
As for `Nc1ncnc2c1c(Cl)cn2[C@@H]1C=C(CO)[C@@H](O)[C@H]1O`, the 50% effective concentration (EC50) in series [1] is 14.7 µM; in series [4], more than 10 µM. The values for the IC50 in series [2] and in series [3] were 50.1 µM and more than 300 µM, respectively.
On to `C[C@@]1(O)[C@H](O)[C@@H](CO)O[C@H]1n1ccc(N)nc1=O`, for which, in series [6], the EC50 is 3.5 µM and the EC90 was 11 µM. The CC50 in series [7] was more than 50 µM.
